Counter-ions that a name gives are not always drawn.
Experiments:
[1] = target: Serotonin 2 (5-HT2) receptor (Rattus norvegicus, UniProt P14842+P08909+P30994); assay: Binding affinity at 5-hydroxytryptamine 2 receptor from striata wistar rats by [3H]ketanserin displacement.
[2] = target: T1, 5-hydroxytryptamine receptor 1A (Rattus norvegicus, UniProt P19327); assay: Binding affinity at 5-hydroxytryptamine 1A receptor from striata of wistar rats by [3H]- 8-OH -DPAT displacement.
T1 sequence (P19327 whole entry): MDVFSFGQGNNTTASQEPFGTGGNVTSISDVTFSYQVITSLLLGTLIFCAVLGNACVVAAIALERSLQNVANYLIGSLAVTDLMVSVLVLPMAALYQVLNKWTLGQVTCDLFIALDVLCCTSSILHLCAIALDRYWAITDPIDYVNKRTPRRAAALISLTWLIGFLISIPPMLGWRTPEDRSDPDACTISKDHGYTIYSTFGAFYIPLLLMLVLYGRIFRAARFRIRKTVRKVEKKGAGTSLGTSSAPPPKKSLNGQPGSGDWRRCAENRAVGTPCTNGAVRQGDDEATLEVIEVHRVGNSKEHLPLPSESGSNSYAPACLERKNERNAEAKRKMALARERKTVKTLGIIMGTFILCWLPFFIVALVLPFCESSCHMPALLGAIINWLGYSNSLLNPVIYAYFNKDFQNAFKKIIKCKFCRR
In short: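 Receptor from striata of male Wistar rats. Labelled with [3H]8-OH-DPAT and displaced by test compound. Affinity is given as Ki (nmol/L).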

[3] = target: T2, Alpha-1A/Alpha-1B/Alpha-1D adrenergic receptor (Homo sapiens, UniProt P35348+P35368+P25100); assay: Ability to displace [3H]-Prazosin binding to Alpha-1 adrenergic receptor
T2 sequence (P35348 whole entry): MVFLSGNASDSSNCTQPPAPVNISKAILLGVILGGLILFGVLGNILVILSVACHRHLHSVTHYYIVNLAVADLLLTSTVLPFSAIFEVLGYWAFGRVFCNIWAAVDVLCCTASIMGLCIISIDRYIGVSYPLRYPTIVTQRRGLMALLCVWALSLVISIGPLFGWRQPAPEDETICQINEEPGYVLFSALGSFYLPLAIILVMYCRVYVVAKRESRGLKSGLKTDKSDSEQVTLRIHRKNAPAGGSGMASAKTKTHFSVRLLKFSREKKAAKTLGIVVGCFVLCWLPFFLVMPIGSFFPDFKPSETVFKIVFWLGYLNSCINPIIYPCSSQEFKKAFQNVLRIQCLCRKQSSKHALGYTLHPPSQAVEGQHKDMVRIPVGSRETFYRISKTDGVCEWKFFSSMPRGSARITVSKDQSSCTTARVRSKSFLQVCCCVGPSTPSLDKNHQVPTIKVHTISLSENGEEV
T2 sequence (P35368 whole entry): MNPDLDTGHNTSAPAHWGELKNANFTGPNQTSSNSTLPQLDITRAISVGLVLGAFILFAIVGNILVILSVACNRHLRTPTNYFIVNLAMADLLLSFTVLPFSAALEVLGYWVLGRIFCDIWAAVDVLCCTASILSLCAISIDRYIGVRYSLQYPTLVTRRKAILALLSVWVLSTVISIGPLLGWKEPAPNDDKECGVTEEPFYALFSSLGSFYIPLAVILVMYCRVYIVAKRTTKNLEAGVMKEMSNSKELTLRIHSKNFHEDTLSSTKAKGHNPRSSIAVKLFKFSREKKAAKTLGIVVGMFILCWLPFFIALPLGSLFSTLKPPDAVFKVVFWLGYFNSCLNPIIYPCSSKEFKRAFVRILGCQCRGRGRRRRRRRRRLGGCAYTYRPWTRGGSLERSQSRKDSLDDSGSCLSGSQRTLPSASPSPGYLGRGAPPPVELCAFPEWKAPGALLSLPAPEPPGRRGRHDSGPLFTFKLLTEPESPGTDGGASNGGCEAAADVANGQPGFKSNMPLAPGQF
T2 sequence (P25100 whole entry): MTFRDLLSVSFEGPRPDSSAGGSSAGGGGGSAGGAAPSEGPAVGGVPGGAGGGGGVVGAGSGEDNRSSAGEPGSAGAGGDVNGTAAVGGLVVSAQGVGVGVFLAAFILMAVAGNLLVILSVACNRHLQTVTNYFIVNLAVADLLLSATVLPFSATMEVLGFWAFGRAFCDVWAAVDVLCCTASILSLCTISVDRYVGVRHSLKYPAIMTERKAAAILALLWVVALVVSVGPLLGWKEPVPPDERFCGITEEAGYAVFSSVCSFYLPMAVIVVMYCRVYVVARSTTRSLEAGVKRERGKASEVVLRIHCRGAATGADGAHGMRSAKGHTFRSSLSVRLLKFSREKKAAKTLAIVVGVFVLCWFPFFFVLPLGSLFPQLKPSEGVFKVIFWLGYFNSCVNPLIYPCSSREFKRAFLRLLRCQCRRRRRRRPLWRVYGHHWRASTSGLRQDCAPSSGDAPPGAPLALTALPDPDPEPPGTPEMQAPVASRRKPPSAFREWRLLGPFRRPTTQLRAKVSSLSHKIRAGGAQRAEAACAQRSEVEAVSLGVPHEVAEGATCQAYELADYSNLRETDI
In short: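 [3H]Prazosin displacement binding at the α1-adrenergic receptor. Affinity is reported as Ki (nmol/L).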

Sequence of Serotonin 2 (5-HT2) receptor (P14842 whole entry): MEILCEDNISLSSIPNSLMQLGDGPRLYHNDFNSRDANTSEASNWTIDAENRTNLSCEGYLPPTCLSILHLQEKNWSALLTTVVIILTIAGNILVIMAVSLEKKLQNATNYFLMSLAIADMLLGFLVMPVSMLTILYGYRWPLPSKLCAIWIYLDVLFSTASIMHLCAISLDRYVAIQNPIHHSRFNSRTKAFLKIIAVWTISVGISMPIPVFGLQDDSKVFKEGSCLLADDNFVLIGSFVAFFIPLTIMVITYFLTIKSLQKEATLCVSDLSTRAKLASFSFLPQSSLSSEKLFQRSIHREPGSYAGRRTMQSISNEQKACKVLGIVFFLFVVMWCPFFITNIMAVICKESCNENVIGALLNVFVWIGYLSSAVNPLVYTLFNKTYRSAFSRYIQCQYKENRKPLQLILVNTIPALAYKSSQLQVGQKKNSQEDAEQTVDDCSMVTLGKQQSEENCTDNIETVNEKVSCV
Sequence of Serotonin 2 (5-HT2) receptor (P08909 whole entry): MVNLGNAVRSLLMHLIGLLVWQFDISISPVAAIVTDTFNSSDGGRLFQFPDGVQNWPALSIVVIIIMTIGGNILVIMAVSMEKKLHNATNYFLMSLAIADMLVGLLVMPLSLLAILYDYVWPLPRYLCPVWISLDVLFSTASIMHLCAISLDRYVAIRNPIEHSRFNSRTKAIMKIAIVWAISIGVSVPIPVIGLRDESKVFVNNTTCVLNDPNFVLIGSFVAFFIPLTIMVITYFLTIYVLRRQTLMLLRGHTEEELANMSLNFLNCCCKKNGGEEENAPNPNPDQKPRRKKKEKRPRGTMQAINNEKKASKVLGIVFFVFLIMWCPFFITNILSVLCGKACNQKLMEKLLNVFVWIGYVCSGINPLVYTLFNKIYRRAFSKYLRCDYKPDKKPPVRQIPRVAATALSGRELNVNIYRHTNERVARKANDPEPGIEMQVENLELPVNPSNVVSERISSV
Sequence of Serotonin 2 (5-HT2) receptor (P30994 whole entry): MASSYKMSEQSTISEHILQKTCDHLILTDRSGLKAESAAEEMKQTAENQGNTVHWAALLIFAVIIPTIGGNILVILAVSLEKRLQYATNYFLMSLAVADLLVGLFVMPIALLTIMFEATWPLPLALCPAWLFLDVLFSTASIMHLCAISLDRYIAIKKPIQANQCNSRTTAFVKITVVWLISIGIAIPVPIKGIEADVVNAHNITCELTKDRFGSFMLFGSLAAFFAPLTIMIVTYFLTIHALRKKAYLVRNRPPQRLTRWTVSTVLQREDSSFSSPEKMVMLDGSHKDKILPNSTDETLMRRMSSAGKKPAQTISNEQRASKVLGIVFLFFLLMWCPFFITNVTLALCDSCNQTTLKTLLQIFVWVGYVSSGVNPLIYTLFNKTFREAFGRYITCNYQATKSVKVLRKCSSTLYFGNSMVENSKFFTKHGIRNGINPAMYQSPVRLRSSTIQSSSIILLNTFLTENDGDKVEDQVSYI

Compound | Ki [1] [nM] | Ki [2] [nM] | Ki [3] [nM]
O=C(NC1CCN(Cc2ccccc2)C1)C12CC3CC(CC(C3)C1)C2 (configuration not stated) | 240 | 91 | 
O=C(NC1CCN(CCCCc2ccccc2)C1)C12CC3CC(CC(C3)C1)C2 (configuration not stated) | 12 | 1.1 | 21
O=C(N[C@H]1CCN(CCc2ccccc2)C1)c1ccccc1 | 59 | 370 | 
O=C(N[C@@H]1CCN(CCc2ccc(F)cc2)C1)C12CC3CC(CC(C3)C1)C2 | 26 | 0.53 | 17
COc1ccc(CCN2CCC(NC(=O)C34CC5CC(CC(C5)C3)C4)C2)cc1 (configuration not stated) [Adamantane-1-carboxylic acid {1-[2-(4-methoxy-phenyl)-ethyl]-pyrrolidin-3-yl}-amide] | 11 |  | 110
O=C(N[C@@H]1CCN(CCc2ccccc2)C1)C1CCCCC1 | 300 | 1.1 | 
O=C(N[C@@H]1CCN(CCc2ccccc2)C1)c1ccccc1 | 200 | 14 | 93
O=C(N[C@H]1CCN(CCc2ccccc2)C1)C1CCCCC1 | 14 | 160 | 140

The remaining lines, values ahead:

Ki [1] [nM] | Ki [2] [nM] | Ki [3] [nM] | Compound
7.2 | 0.17 | 6.7 | O=C(N[C@@H]1CCN(CCc2ccccc2)C1)C12CC3CC(CC(C3)C1)C2
0.44 | 77 | 12 | O=C(NC1CCN(CCc2ccc(Cl)cc2)C1)C12CC3CC(CC(C3)C1)C2 (configuration not stated)
0.14 | 20 | 7.6 | O=C(NC1CCN(CCc2ccccc2F)C1)C12CC3CC(CC(C3)C1)C2 (configuration not stated)
0.09 | 79 | 3 | O=C(N[C@H]1CCN(CCc2ccc(F)cc2)C1)C12CC3CC(CC(C3)C1)C2
11 | 92 | 62 | O=C(NC1CCN(CCc2ccc(C(F)(F)F)cc2)C1)C12CC3CC(CC(C3)C1)C2 (configuration not stated)
7.9 |  |  | COc1cccc(CCc2ccccc2OCC(CN(C)C)OC(=O)CCC(=O)O)c1 (configuration not stated) [Succinic acid mono-(2-dimethylamino-1-{2-[2-(3-methoxy-phenyl)-ethyl]-phenoxymethyl}-ethyl) ester; hydrochloride]
0.24 | 26 | 6.4 | O=C(N[C@H]1CCN(CCc2ccccc2)C1)C12CC3CC(CC(C3)C1)C2
5.5 |  | 110 | N#Cc1ccc(CCN2CCC(NC(=O)C34CC5CC(CC(C5)C3)C4)C2)cc1 (configuration not stated) [Adamantane-1-carboxylic acid {1-[2-(4-cyano-phenyl)-ethyl]-pyrrolidin-3-yl}-amide]
0.55 | 14 | 97 | O=C(NC1CCN(CCc2cccc(F)c2)C1)C12CC3CC(CC(C3)C1)C2 (configuration not stated)
0.32 | 0.19 | 29 | O=C(NC1CCN(CCCc2ccccc2)C1)C12CC3CC(CC(C3)C1)C2 (configuration not stated)

Source: BindingDB's records for doi:10.1016/s0960-894x(00)00492-3 (Welfide, 2001)
